Test results as given in PubChem BioAssay AID624380 (The Scripps Research Institute Molecular Screening Center, 2012).
Hit rate of the full screen: of about 2,300 compounds, about 120 (5.2%) were called active. These entries were drawn from the full list. Values without a mark were called inactive.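 Rule for the calls: active = mean activation above the mean of DMSO-only wells plus 3 SD (cut at about 0.5% in these data); inactive = the rest.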

Each compound was assayed against Mu-type opioid receptor (Homo sapiens) (UniProt P35372) (assay: mu opioid receptor activation, arrestin complementation – cell-based, luminescence, single concentration, counter-screen for mouse HTR2A agonist project, confirmation (AID 624380)). Settings: U2OS OPRM1 beta-arrestin PathHunter, at 9.3 µM, active compounds read high, DMSO 0%, DAMGO 9.3 µM 100%.
In short: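 system = U2OS cells, OPRM1–beta-arrestin fragment complementation | also added = DAMGO reference agonist, 9.3 µM | schedule = 3 h compound treatment, 37 °C, 1 h room-temperature reagent step | measured by = chemiluminescence from reconstituted beta-galactosidase after detection reagent addition | read-out = percent activation scaled between DMSO-only and DAMGO-treated well medians | repeats = three replicate wells per compound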

Mu-type opioid receptor (Homo sapiens), sequence (P35372 whole entry, looked up, the tested form may be a part): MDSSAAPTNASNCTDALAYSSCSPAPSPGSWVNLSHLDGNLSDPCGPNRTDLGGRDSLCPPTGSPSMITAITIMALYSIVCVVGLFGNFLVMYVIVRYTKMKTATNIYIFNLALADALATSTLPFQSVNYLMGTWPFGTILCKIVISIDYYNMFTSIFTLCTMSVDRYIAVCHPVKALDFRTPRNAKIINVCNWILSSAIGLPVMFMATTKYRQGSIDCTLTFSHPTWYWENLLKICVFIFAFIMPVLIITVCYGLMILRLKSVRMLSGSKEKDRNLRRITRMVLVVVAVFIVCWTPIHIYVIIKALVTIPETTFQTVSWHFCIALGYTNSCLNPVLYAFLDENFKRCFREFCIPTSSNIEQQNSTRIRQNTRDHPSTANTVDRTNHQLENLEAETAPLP

SMILES	activation
COc1ccc(C(C)=O)cc1COC(=O)Cn1cnc2ccccc2c1=O	0.31%
COC(=O)Cn1nc(-c2ccccc2)c2cc(Cl)ccc21	-0.43%
CCCCn1c(N)c(N(CC(C)C)C(=O)CSc2ccc([N+](=O)[O-])cc2)c(=O)[nH]c1=O	-0.28%
Fc1ccc2[nH]c3c(N4CCSCC4)ncnc3c2c1	1.59% (active)
Cc1[nH]c2ccccc2c1CCN(Cc1cccs1)C(=S)NC(C)(C)C	-0.25%
Oc1ccc(CN2CCN(c3ncccn3)CC2)cc1	-0.36%
COc1ccc2c(Cl)c(-c3nnco3)sc2c1	-0.41%
COc1ccccc1Nc1nnc(SC(C)C(=O)NC2CC2)s1 (stereo not given)	-0.47%
N#Cc1c(NC(=O)CCCl)sc2c1CCCCC2	-0.23%
CCCN(CCc1ccccc1)C1CCc2c(O)cccc2C1 (stereo not given)	0.3%
Cc1ccc2c(c1)NCC(C(=O)NC1CCC(C)CC1)O2 (stereo not given)	-0.52%
CS(=O)(=O)c1ccc2nc(NC(=O)C3CCCCC3)sc2c1	-0.72%
CSc1nsc(SCC(=O)Nc2cc(C(=O)O)ccc2C)n1	-0.51%
COc1cccc(NC(=O)CSc2nnc(-c3cccnc3)o2)c1	-0.3%
CCOC(=O)c1cc(-c2ccccc2C)n(Cc2cc(C)no2)n1	-0.46%
OCC1(Cc2ccccc2)CCN(Cc2cc3ccccc3o2)CC1	0.94% (active)
COC(=O)c1ccc(CSc2nnc(NC(C)C)s2)cc1	-0.75%
NNc1cccc(C=Cc2ccccc2)cc1=O	0.48%
COc1ccc(/C=N/Nc2ccccc2C(=O)O)cc1	0.45%
COc1ccc(NS(=O)(=O)c2cc(C(=O)Nc3ccccc3C(=O)O)ccc2C)cc1	-0.47%
Cc1cc(C)n(S(=O)(=O)c2cccc([N+](=O)[O-])c2)n1	-0.31%
Cc1ccc(CN2CCN(c3ncccn3)CC2)c(C)c1	-0.26%
O=C(OCC(=O)N1CCOCC1)c1ccc2ccccc2c1	-0.5%
O=C(Nc1ccc2c(c1)[C@@H]1C[C@@H](CC(=O)N3CCCCC3)O[C@@H](CO)[C@@H]1O2)NC1CCCCC1	-0.54%

SMILES	activation
Cc1cccc(CN2CCN(C3CN(Cc4cn(Cc5cc(C)cc(C)c5)nn4)S(=O)(=O)C3)CC2)c1 (stereo not given)	-0.64%
COc1ccccc1CN1CCN(Cc2cc(OC)c(OC)cc2OC)CC1	-0.5%
COC(=O)[C@@]1(Cc2ccc(F)cc2)[C@H]2c3cc(C(=O)N(C)C)n(CCc4c[nH]c5ccc(OC)cc45)c3C[C@H]2CN1C(=O)c1ccccc1	-0.5%
CCOCCCNC(=O)Cc1cc(=O)[nH]c(=O)[nH]1	-0.49%
COC(=O)[C@]12CCCCC=C1N(CCC1=CCCCC1)C(=O)[C@H](CC(=O)NCC1CCCCC1)C2	-0.46%
N/C(=N\S(=O)(=O)c1cc(C(F)(F)F)cc(C(F)(F)F)c1)c1cccs1	0.39%
COc1ccc(/C(=N\O)c2nccc3cc(OC)c(OC)cc23)cc1OC	-0.42%
O=C(Nc1cccc2cccnc12)c1ccc2sc([C@H]3C[C@H](O)[C@@H](CO)O3)nc2c1	0.15%
O=C(O)c1ccc(S(=O)(=O)N2CCC(Cc3ccccc3)CC2)cc1	-0.67%
CC(=O)c1ccc(OCC(=O)N(C)C2CCS(=O)(=O)C2)cc1 (stereo not given)	-0.71%
C=CCn1c(=NC(=O)c2cccs2)sc2cc(NC(C)=O)ccc21	0.46%
CCCCC(CC)CNC(=O)CCCCn1c(=O)[nH]c2ccsc2c1=O (stereo not given)	-0.47%
O=C(c1ccncc1)N1CCN(c2ccc3ccccc3n2)CC1	0.53% (active)
Cc1cc(C(=O)OCC(=O)N2c3ccccc3NC(=O)C2(C)C)c(C)n1-c1ccccc1	-0.15%
CCOc1ccc(/C(O)=C2\C(=O)C(=O)N(c3ccc(OC)cc3)C2c2ccccc2[N+](=O)[O-])cc1 (stereo not given)	-0.58%
CC(C)Oc1ccccc1C(=O)NC(CO)C(=O)O (stereo not given)	-0.52%
COC(=O)CC(=O)N1CCN(c2ccc(Cl)c(Cl)c2)CC1	-0.63%
FC(F)(F)COc1nc(N2CCCCC2)nc(N2CCNCC2)n1	-0.49%
COc1ccc(CNC(=O)c2ccc(NS(=O)(=O)c3ccc4[nH]c(=O)[nH]c4c3)cc2)cc1OC	-0.74%
CCCC(=O)N=c1sc2cccc(F)c2n1C	-0.39%
O=C(COC(=O)c1cc(S(=O)(=O)N2CCOCC2)ccc1F)NC1CC1	-0.39%
COc1ccc(N2CC(C(=O)NCCN3C(=O)S/C(=C\c4cccnc4)C3=O)CC2=O)c(OC)c1 (stereo not given)	-0.55%
Cc1cccc(CN2CCN(C3CN(Cc4ccccc4)S(=O)(=O)C3)CC2)c1 (stereo not given)	-0.55%
O=C(O)C1C2C=CC(O2)C1C(=O)NCCc1cccc(Cl)c1 (stereo not given)	-0.74%

SMILES	activation
O=C(NCCCN1CCN(c2ccccc2F)CC1)C1CCC(=O)N1C1CCCCC1 (stereo not given)	-0.51%
C=C1C(=O)OC2C1CCC(C)=CCCC1(C)OC21 (stereo not given)	-0.63%
COc1ccc(-c2nc3cc([N+](=O)[O-])ccc3o2)cc1OC	0.11%
CC1(Cc2cccc(C#N)c2)C(=O)Nc2ccc(-c3cccc(C(F)(F)F)c3)cc21 (stereo not given)	-0.07%
Cc1ccc(NC(=O)CSc2nnc(COc3ccccc3C)o2)cc1	-0.2%
N#CCSc1nn(-c2ccc(F)cc2)c(=S)s1	-0.5%
O=C1CCc2cc(S(=O)(=O)N3CCC(C(=O)NCc4ccccc4Cl)CC3)ccc2N1	-0.62%
CCCCNc1c(-c2cccc(Sc3ccc(OC)cc3)c2)nc2ccccn12	-0.06%
O=S(=O)(c1ccc(OCC(O)CN2CCN(c3ccccc3Cl)CC2)cc1)N1CCOCC1 (stereo not given)	-0.67%
Cc1ccc(NC(=O)CCOc2ccccc2)cc1S(=O)(=O)Nc1ccccc1Cl	-0.34%
C[C@@H]1ON(C)[C@H]2C[C@H]3c4cc(N5CCN(C)CC5)ccc4CCN3C(=O)[C@@H]12	-0.06%
CCn1c(SCC(=O)N2CCCC2=O)nc2ccccc21	-0.43%
Cc1ccc(C(=O)N/C(=C/c2cccs2)C(=O)N2CCCCC2)cc1	-0.51%
O=C(Cc1ccccc1)n1nc(-c2ccccc2)nc1NCc1ccco1	0.54% (active)
COC(=O)c1cc(N2CCNCC2)nc2ccccc12	-0.87%
COCCN(Cc1cc2cc3c(cc2nc1Cl)OCO3)C(=O)c1cccc(C)c1	-0.33%
Cc1ccc2nc(-c3ccncc3)cc(C(=O)Nc3ccncc3)c2c1	3.9% (active)
Nc1c(N(Cc2ccco2)C(=O)c2cccc(F)c2)c(=O)[nH]c(=O)n1Cc1ccccc1	-0.45%
CC(Nc1ccccc1)c1cccnc1 (stereo not given)	-0.58%
COc1ccc2[nH]cc(CCN3C(=O)c4ccc(C(=O)O)cc4C3=O)c2c1	-0.57%
CCn1cc(C(=O)OCC(=O)Nc2cccc(C)c2)c(=O)c2ccc(C)nc21	-0.4%
O=C(CNCc1cccs1)Nc1cc(S(=O)(=O)N2CCCC2)ccc1Cl	-0.34%
Cc1oc2cc(Br)c(O)c(Br)c2c1C(=O)c1ccccc1	-0.51%
O=C(c1ccco1)N1CCN(CCOc2ccccc2)CC1	-0.48%

SMILES	activation
COc1ccc(C2c3[nH]c4ccccc4c3C[C@H]3C(=O)N(CC(C)C)CC(=O)N23)c(OC)c1 (stereo not given in full)	-0.31%
O=C(Nc1cc(=O)[nH]c2ncnn12)c1ccccc1Cl	-0.64%
COc1cccc(OC)c1OCCN1CCN(C(=O)c2ccco2)CC1	-0.41%
O=C(Cc1ccsc1)N1CCN(S(=O)(=O)c2cc(C(F)(F)F)cc(C(F)(F)F)c2)CC1	-0.45%
Cc1c(C(=O)NCC2CC2)sc(=O)n1Cc1cccc(F)c1	-0.53%
CSc1ncnc2c1ncn2CCCNCc1cccs1	-0.51%
O=C(NCc1ccco1)c1cccn2c(=O)c3c4c(sc3nc12)CCCC4	-0.39%
CC(=O)N1c2ccc(S(=O)(=O)N3CCC(C(=O)NC4CCCCC4C)CC3)cc2CC1C (stereo not given)	-0.74%
CN(C)[C@@H]1C(=O)C(C(N)=O)=C(O)[C@@]2(O)C(=O)C3=C(O)c4c(O)ccc(Cl)c4[C@@H](O)[C@H]3C[C@@H]12	-0.63%
Cc1cccnc1C(NC(=O)C1CCN(Cc2ccc(Cl)c(Cl)c2)CC1)c1ccc(Cl)cc1 (stereo not given)	-0.69%
CC(C)c1cc(C(=O)O)on1	-0.13%
Cc1ccccc1CSCC(=O)NC(=O)NC(C)(C)C	-0.45%
Cn1c2c(c(=O)n(C)c1=O)C(c1ccc(O)cc1)Nc1ccccc1O2 (stereo not given)	-0.51%
Nc1cc(C(=O)N2CCN(c3ccccc3Cl)CC2)ccc1N1CC2CC(C1)c1cccc(=O)n1C2 (stereo not given)	-0.61%
O=C1CC(c2cccc(Cl)c2)CC(O)=C1C=Nc1ccccc1 (stereo not given)	-0.61%
Cc1cc([N+](=O)[O-])ccc1NC1CCCC1	0.02%
C/C(=N\NC(=S)NC1CCCCC1)c1ccc(C)o1	-0.73%
CNCC(O)c1ccc(O)c(O)c1 (stereo not given)	-0.22%
CO/N=C/CC(=O)c1ccc(OC)cc1	-0.34%
CCOC(=O)/C=c1\s/c(=C\c2ccccc2OC)c(=O)n1CC(=O)N1CCOCC1	-0.62%
C/C(=N\NC(=O)COc1c(C)cccc1C)c1cccs1	-0.05%
Cc1ccc(S(=O)(=O)N2CCN(c3ncnc4ccccc34)CC2)cc1	0.43%
CCOC(=O)[C@]12CCCC=C1N(Cc1ccc3c(c1)OCO3)C(=O)[C@H](CC(=O)NCc1cccs1)C2	-0.19%
